In ChEMBL document CHEMBL4765441, “Design, synthesis and anti-cancer activity of pyrrole-imidazole polyamides through target-downregulation of c-kit gene expression” (Eur J Med Chem, 2020):
Calls of active or inactive are those of the source. The calls are words filed in the database; no cut-off is given here.

What was measured:
[1] = system: SGC-7901; experiment: Induction of apoptosis in human SGC7901 cells assessed as viable cells at 15 uM incubated for 36 hrs by Annexin V-FITC/propidium iodide staining-based flow cytometric analysis (reference value: 93.2 %); format: functional; conditions: read-out: Activity
[2] = system: MKN-45; experiment: Antiproliferative activity against human MKN-45 cells assessed as reduction in cell viability incubated for 48 hrs by xCELLigence RTCA; format: functional, cell-based; conditions: MKN-45, 48 h
[3] = system: A549; experiment: Induction of apoptosis in human A549 cells assessed as early apoptotic cells at 7.5 uM incubated for 36 hrs by Annexin V-FITC/propidium iodide staining-based flow cytometric analysis (reference value: 1.41 %); format: functional
[4] = system: A549; experiment: Induction of morphological changes in human A549 cells assessed as cell detachment at 15 uM incubated for 36 hrs by microscopic analysis; format: functional, cell-based
Method in brief: (§1)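 Cells seeded at 2 × 10^5 per well and grown 24 h. Medium then replaced with compound-containing medium. After 36 h co-culture, morphology inspected by light microscopy.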

[5] = system: A549; experiment: Induction of apoptosis in human A549 cells assessed as late apoptotic cells at 7.5 uM incubated for 36 hrs by Annexin V-FITC/propidium iodide staining-based flow cytometric analysis (reference value: 0.41 %); format: functional
[6] = system: A549; experiment: Induction of apoptosis in human A549 cells assessed as early apoptotic cells at 15 uM incubated for 36 hrs by Annexin V-FITC/propidium iodide staining-based flow cytometric analysis (reference value: 1.41 %); format: functional
[7] = system: SGC-7901; experiment: Induction of morphological changes in human SGC7901 cells assessed as apoptotic body formation at 7.5 uM incubated for 36 hrs by microscopic analysis; format: functional, cell-based; method in brief: as §1
[8] = system: A549; experiment: Inhibition of cell migration in human A549 cells at 1.5 uM incubated for 48 hrs by inverted fluorescence microscope based scratch wound healing assay; format: functional
Method in brief: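 20 × 10^4 cells per well grown to 80% confluence. Wound scratched with a pipette tip, washed twice with PBS and photographed under an inverted fluorescence microscope. Cells then held in serum-free medium with compound for 48 h. Migration measured as distance moved from the wound edge; mean ± SD, n = 3.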

[9] = system: A549; experiment: Down regulation of c-kit mRNA expression in human A549 cells at 7.5 uM incubated for 36 hrs by Western blot analysis; format: functional, cell-based; conditions: in the assay text read “RT-PCR analysis” for “Western blot analysis”
Method in brief: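 Cells treated for 36 h. Total RNA quantified by Nanodrop and checked on 1.5% agarose with ethidium bromide. 400 ng RNA per one-step RT-PCR with c-kit-specific primers; reverse transcription 30 min at 50 °C, then 2 min at 94 °C. Normalized to β-actin; semi-quantitative.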

[10] = Drug localization in nucleus of human SGC-7901 cells incubated for 24 hrs by Hoechst-33342 staining based confocal laser scanning microscopic analysis; format: ADME, subcellular; conditions: sgc-7901, 24 h
Method in brief: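 SGC-7901 cells cultured 24 h, then given fluorescein-labeled polyamide (1.0, unit unclear) for 4 h. Medium replaced and culture continued 20 h. Live cells viewed at ×300, then fixed in 4% paraformaldehyde for 10 min. Nuclei stained with Hoechst 33342 for 5 min, PBS-washed, imaged by confocal laser scanning microscopy.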

In the case of `CC(=O)Nc1cn(C)c(C(=O)Nc2cn(C)c(C(=O)Nc3cc(C(=O)Nc4cn(C)c(C(=O)NCCC(=O)Nc5cn(C)c(C(=O)Nc6cn(C)c(C(=O)NCC[C@@H](N)C(=O)Nc7cc(C(=O)Nc8cc(C(=O)NC[C@@H](O)CC(=O)Nc9cc(C(=O)Nc%10cn(C)c(C(=O)Nc%11cc(C(=O)Nc%12cc(C(=O)NCCC(=O)NCCCN(C)C)n(C)c%12)n(C)c%11)n%10)n(C)c9)n(C)c8)n(C)c7)n6)n5)n4)n(C)c3)n2)n1.Cl.Cl`, the viability at 15 µM [1] is reported as 43.6%, the IC50 [2] is reported as 7.41 µM and the Activity [3] is reported as 22.7%. For the same compound, the Activity [4] was “Active”, the Activity [5] was 14.1% and the Activity [6] was 28.9%. The Activity [7] was “Active”, the inhibition at 1.5 µM [8] was 83.8% and the Activity [9] was “Active”. The Drug uptake [10] was “Active”.
